What was measured:
[1] = target: T1, Gonadotropin-releasing hormone receptor (Rattus norvegicus, UniProt P30969); assay: Inhibitory concentration towards rat leutinizing releasing hormone receptor
T1 sequence (P30969 whole entry): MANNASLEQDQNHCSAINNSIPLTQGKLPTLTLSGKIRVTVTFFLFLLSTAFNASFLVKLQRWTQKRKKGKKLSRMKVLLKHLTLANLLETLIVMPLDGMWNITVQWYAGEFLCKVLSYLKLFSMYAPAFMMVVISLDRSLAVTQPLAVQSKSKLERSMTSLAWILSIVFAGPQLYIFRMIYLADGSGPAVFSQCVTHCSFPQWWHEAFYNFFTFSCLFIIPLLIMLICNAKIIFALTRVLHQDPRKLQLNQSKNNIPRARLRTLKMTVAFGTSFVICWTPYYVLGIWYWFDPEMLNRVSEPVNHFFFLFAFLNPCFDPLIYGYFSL
Method in brief: (§1)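 CHO cells transfected with human or rat LHRH receptor cDNA, loaded with Fluo-3 AM and preincubated 20 min at 25 °C with varying compound concentrations. Stimulated with LHRH (10 nM for human-receptor cells, 1 nM for rat-receptor cells). Intracellular calcium fluorescence read; inhibition from integral ratio (actual/initial fluorescence). IC50 is the mean of at least two experiments, each in triplicate.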

[2] = target: T2, Gonadotropin-releasing hormone receptor (Homo sapiens, UniProt P30968); assay: Inhibitory concentration towards human leutinizing releasing hormone receptor; method in brief: as §1
T2 sequence (P30968 whole entry): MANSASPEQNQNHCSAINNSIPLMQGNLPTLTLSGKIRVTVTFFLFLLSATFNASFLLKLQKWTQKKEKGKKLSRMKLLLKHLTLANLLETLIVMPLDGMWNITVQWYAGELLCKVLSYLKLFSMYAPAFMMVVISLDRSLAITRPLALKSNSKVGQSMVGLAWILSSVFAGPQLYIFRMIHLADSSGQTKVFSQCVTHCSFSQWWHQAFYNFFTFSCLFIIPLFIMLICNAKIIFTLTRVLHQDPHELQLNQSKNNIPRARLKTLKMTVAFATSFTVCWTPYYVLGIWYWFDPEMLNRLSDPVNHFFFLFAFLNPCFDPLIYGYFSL

SMILES	IC50 [1]	IC50 [2]
O=S(=O)(NCc1ccc(F)cc1)c1ccc2c(c1)nc(SCCO)n2Cc1ccccc1	600 nM	270 nM
CSc1nc2cc(S(=O)(=O)NCc3ccc(F)cc3)ccc2n1Cc1ccccc1	210 nM	220 nM
CCOc1nc2cc(S(=O)(=O)NCc3ccc(F)cc3)ccc2n1Cc1cccc(Cl)c1	1900 nM	880 nM
O=S(=O)(NCc1ccc(F)cc1)c1ccc2c(c1)nc(SCCN1CCOCC1)n2Cc1ccccc1	170 nM	160 nM
O=S(=O)(NCc1ccc(F)cc1)c1ccc2c(c1)nc(SCc1ccccn1)n2Cc1ccccc1	960 nM	820 nM
O=S(=O)(NCc1ccc(F)cc1)c1ccc2c(c1)nc(NCCN1CCOCC1)n2Cc1ccccc1	> 10000 nM	> 10000 nM
O=S(=O)(NCc1ccc(F)cc1)c1ccc2c(c1)nc(SCCc1cccnc1)n2Cc1ccccc1	140 nM	120 nM
CCSc1nc2cc(S(=O)(=O)NCc3ccc([N+](=O)[O-])cc3)ccc2n1Cc1ccccc1	1200 nM	1100 nM
CCSc1nc2cc(S(=O)(=O)NCCN3CCOCC3)ccc2n1Cc1ccccc1	> 10000 nM	> 10000 nM
CCSc1nc2cc(S(=O)(=O)NCc3ccc(F)cc3)ccc2n1Cc1ccccc1	200 nM	250 nM
O=S(=O)(NCc1ccc(F)cc1)c1ccc2c(c1)nc(SCCc1ccccn1)n2Cc1ccccc1	280 nM	230 nM
CCOC(=O)CSc1nc2cc(S(=O)(=O)NCc3ccc(F)cc3)ccc2n1Cc1ccccc1	810 nM	490 nM
CCOc1nc2cc(S(=O)(=O)NCc3ccc(F)cc3)ccc2n1Cc1ccccc1	470 nM	300 nM
CCSc1nc2cc(S(=O)(=O)NCc3ccc(Cl)cc3)ccc2n1Cc1ccccc1	330 nM	280 nM
CCOc1nc2cc(S(=O)(=O)NCc3ccc(F)cc3)ccc2n1Cc1ccsc1	2000 nM	1400 nM
O=S(=O)(NCc1ccc(F)cc1)c1ccc2c(c1)nc(SCc1ccncc1)n2Cc1ccccc1	240 nM	320 nM
O=S(=O)(NCc1ccc(F)cc1)c1ccc2c(c1)nc(SCCNCc1ccccc1)n2Cc1ccccc1	530 nM	670 nM
CCSc1nc2cc(S(=O)(=O)NCc3cccc(OC)c3)ccc2n1Cc1ccccc1	4000 nM	4800 nM
CCSc1nc2cc(S(=O)(=O)NCc3ccc(F)cc3)ccc2n1CCc1ccccc1	> 10000 nM	> 10000 nM
O=S(=O)(NCc1ccc(F)cc1)c1ccc2c(c1)nc(OCCN1CCOCC1)n2Cc1ccccc1	3200 nM	5800 nM
CCSc1nc2cc(S(=O)(=O)NCc3ccc(OC)cc3)ccc2n1Cc1ccccc1	940 nM	1100 nM
CCOc1nc2cc(S(=O)(=O)NCc3ccc(F)cc3)ccc2n1CCN1CCOCC1	7200 nM	2100 nM

Source: ChEMBL document CHEMBL1144304, “Benzimidazole derivatives as novel nonpeptide luteinizing hormone-releasing hormone (LHRH) antagonists. Part 1: Benzimidazole-5-sulfonamides” (Bioorg Med Chem Lett, 2005)
